# Data: ChEMBL document CHEMBL3232760 (Bioorg Med Chem, 2014)
# The source made the active and inactive calls. The calls are words filed in the database; no cut-off is given here.
# Assays:
# Type in all cases: cell-based
# [1] = target: T1, Steryl-sulfatase (Homo sapiens) (UniProt P08842); test: Inhibition of steroid sulfatase in human MCF7 cells assessed as conversion of [3H]E1S to [3H]E1 and [3H]E2 at 0.1 uM after 5 hrs by liquid scintillation counting
# T1 sequence (whole entry): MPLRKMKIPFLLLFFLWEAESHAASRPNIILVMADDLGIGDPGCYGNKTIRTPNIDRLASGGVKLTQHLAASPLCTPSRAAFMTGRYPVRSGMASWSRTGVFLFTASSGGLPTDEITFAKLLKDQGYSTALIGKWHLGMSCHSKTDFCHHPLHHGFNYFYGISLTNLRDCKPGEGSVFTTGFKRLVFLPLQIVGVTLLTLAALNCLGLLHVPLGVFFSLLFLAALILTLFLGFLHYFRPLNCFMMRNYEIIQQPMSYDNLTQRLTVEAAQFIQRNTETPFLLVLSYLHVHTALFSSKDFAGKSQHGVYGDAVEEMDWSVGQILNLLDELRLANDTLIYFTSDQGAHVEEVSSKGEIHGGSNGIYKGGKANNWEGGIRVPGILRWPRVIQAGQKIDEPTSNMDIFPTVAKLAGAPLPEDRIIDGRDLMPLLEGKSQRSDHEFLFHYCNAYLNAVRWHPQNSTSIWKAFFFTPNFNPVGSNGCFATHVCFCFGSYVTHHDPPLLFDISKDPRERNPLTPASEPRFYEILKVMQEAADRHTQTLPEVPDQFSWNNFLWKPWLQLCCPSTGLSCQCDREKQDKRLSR
# How it was run: (§1)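 MCF-7 homogenate (freeze–thaw five times, diluted in Tris–EDTA, centrifuged 15,000g 4 °C 15 min, supernatant adjusted to 0.2 mg/mL protein by Bradford) incubated with [3H]E1S (final 10 nM) and inhibitor at 37 °C for 5 h. Toluene extraction of [3H]E1 plus [3H]E2, liquid scintillation counting; 1 uM STX64 defined 100%; triplicate.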
# [2] = target: T1, Steryl-sulfatase (Homo sapiens); test: Inhibition of steroid sulfatase in human MCF7 cells assessed as conversion of [3H]E1S to [3H]E1 and [3H]E2 at 1 uM after 5 hrs by liquid scintillation counting; how it was run: as §1
# [3] = target: T2, Estrogen receptor beta (Homo sapiens, UniProt Q92731); test: Agonist activity at human Gal4-fused ER-beta expressed in HEK293 cells at 10 uM by luciferase reporter gene assay relative to 17beta-estradiol
# How it was run: (§2)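 Agonist mode: HEK293 cells in phenol-red-free DMEM with 5% FBS, 37 °C, 5% CO2, calcium phosphate cotransfected with GAL4-responsive MH100(UAS)x4-tk-LUC reporter, ER receptor fragment plasmid and beta-galactosidase plasmid. Compound added 8 h post-transfection, cells harvested 16–20 h later. Luciferase normalized to beta-galactosidase, triplicate means.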
# [4] = target: T3, Estrogen receptor (Homo sapiens, UniProt P03372); test: Agonist activity at human Gal4-fused ER-alpha expressed in HEK293 cells by luciferase reporter gene assay
# T3 sequence (P03372 whole entry): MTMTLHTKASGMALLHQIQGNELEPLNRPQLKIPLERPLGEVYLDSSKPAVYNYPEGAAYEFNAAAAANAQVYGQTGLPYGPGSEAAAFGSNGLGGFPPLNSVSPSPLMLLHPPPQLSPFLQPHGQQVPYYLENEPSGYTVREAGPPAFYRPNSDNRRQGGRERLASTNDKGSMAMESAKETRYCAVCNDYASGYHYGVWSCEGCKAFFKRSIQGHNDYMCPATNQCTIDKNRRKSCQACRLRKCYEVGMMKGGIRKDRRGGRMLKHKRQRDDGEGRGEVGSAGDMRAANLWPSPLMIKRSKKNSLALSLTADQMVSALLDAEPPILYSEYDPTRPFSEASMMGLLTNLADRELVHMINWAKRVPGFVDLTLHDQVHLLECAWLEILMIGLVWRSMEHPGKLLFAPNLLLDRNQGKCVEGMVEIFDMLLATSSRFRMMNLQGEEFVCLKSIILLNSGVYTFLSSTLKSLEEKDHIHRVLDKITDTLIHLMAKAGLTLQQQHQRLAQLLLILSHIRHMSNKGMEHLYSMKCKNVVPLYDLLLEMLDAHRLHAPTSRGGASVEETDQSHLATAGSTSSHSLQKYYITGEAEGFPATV
# How it was run: (§3)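 GAL4-ER fusion reporter in HEK293 (phenol-red-free DMEM, 5% FBS), calcium phosphate transfection with MH100(UAS)x4-tk-LUC and beta-galactosidase control; compounds given 8 h after transfection, harvest at 16–20 h. Luciferase/beta-galactosidase ratio, triplicate means; agonism expressed as EC50 (nM).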
# [5] = target: T2, Estrogen receptor beta; test: Antagonist activity at human Gal4-fused ER-beta expressed in HEK293 cells assessed as inhibition of 17beta-estradiol-induced effect at 3 uM by luciferase reporter gene assay
# How it was run: (§4)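 Antagonist mode in transfected HEK293 GAL4-ER luciferase system, with cells co-treated with 0.3 nM 17beta-estradiol. Compound added 8 h post-transfection, 16–20 h treatment, luciferase normalized to beta-galactosidase, triplicate means.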
# [6] = target: T4, Steryl-sulfatase (Homo sapiens, UniProt P08842); test: Inhibition of steroid sulfatase in human MCF7 cells assessed as conversion of [3H]E1S to [3H]E1 and [3H]E2 after 5 hrs by liquid scintillation counting; how it was run: as §1
# T4 sequence (P08842 whole entry): T1 sequence (whole entry)
# [7] = target: T3, Estrogen receptor; test: Antagonist activity at human Gal4-fused ER-alpha expressed in HEK293 cells assessed as inhibition of 17beta-estradiol-induced effect by luciferase reporter gene assay
# How it was run: (§5)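 With 0.3 nM 17beta-estradiol present, HEK293 cells calcium phosphate cotransfected with GAL4-responsive luciferase reporter, ER plasmid and beta-galactosidase were treated 8 h post-transfection for 16–20 h. Normalized luciferase, triplicate means; antagonism expressed as IC50 (nM).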
# [8] = target: T2, Estrogen receptor beta; test: Agonist activity at human Gal4-fused ER-beta expressed in HEK293 cells by luciferase reporter gene assay; how it was run: as §3
# [9] = target: T2, Estrogen receptor beta; test: Antagonist activity at human Gal4-fused ER-beta expressed in HEK293 cells assessed as inhibition of 17beta-estradiol-induced effect at 1 uM by luciferase reporter gene assay; how it was run: as §4
# [10] = target: T5, Estrogen receptor (Homo sapiens) (UniProt P03372); test: Agonist activity at human Gal4-fused ER-alpha expressed in HEK293 cells at 10 uM by luciferase reporter gene assay relative to 17beta-estradiol; how it was run: as §2
# T5 sequence (whole entry): T3 sequence (P03372 whole entry)
# [11] = target: T5, Estrogen receptor (Homo sapiens); test: Antagonist activity at human Gal4-fused ER-alpha expressed in HEK293 cells assessed as inhibition of 17beta-estradiol-induced effect at 3 uM by luciferase reporter gene assay; how it was run: as §4
# [12] = target: T2, Estrogen receptor beta; test: Antagonist activity at human Gal4-fused ER-beta expressed in HEK293 cells assessed as inhibition of 17beta-estradiol-induced effect by luciferase reporter gene assay; how it was run: as §5
# T2 sequence (Q92731 whole entry, the tested form may be a part): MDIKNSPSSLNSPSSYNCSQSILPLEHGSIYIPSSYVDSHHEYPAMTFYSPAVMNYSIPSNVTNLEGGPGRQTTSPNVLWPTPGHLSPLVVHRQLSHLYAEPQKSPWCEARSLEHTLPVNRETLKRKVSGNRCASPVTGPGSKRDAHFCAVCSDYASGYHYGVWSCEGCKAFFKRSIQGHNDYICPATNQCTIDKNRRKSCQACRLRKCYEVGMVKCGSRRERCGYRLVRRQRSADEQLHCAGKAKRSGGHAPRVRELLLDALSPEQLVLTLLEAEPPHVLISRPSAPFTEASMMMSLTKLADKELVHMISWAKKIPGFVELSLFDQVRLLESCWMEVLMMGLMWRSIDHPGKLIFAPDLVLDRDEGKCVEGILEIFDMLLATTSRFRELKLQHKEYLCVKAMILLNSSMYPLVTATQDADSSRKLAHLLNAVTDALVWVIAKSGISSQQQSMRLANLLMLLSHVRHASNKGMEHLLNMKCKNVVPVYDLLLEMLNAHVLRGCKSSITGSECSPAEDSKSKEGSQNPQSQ
Structure (SMILES),inhibition [1] [%],inhibition [2] [%],Activity [3],inhibition [5],Activity [10],inhibition [11],other results
CN(C)S(=O)(=O)Oc1ccc([Si](C)(C)c2ccc(OS(=O)(=O)N(C)C)cc2)cc1,< 10,< 10,,,,,
NS(=O)(=O)Oc1ccc(Sc2ccc(OS(N)(=O)=O)cc2)cc1,57.1,89.7,82.8%,inactive,,,EC50 [4]: Active; IC50 [6]: 88 nM
CCC(CC)(c1ccc(O)c(C)c1)c1ccc(O)c(C)c1,,,,,,,EC50 [4]: Not Active; IC50 [7]: 3.53 nM; EC50 [8]: Not Active
CC[Si](CC)(c1ccc(O)cc1)c1ccc(O)cc1,,,11.9%,,7.1%,,IC50 [7]: 115 nM; inhibition [9]: 53%
NS(=O)(=O)Oc1ccc(Cc2ccc(OS(N)(=O)=O)cc2)cc1,< 10,50.1,,2.25%,,,EC50 [4]: Active; IC50 [6]: 1020 nM
C[Si](C)(c1ccc(OS(N)(=O)=O)cc1)c1ccc(OS(N)(=O)=O)cc1,35.8,81.9,16.7%,inactive,10.8%,inactive,
C[Si](C)(c1ccc(O)cc1)c1ccc(O)cc1,< 10,< 10,,,25.3%,50.9%,IC50 ([12]; hek293): Not Active
NS(=O)(=O)Oc1ccc2c3c(c(=O)oc2c1)CCCCC3,,100,,,,,
CC[Si](CC)(c1ccc(O)c(C)c1)c1ccc(O)c(C)c1,,,,53.5%,,,IC50 [7]: 29.7 nM
CCCCC(CCCC)(c1ccc(O)c(C)c1)c1ccc(O)c(C)c1,,,,,,,EC50 [4]: Not Active; EC50 [8]: Not Active
CCC(CC)(c1ccc(OS(N)(=O)=O)c(C)c1)c1ccc(OS(N)(=O)=O)c(C)c1,< 10,25.4,inactive,49.3%,inactive,36.7%,
CCC[Si](CCC)(c1ccc(O)c(C)c1)c1ccc(O)c(C)c1,,,4.9%,,5.6%,,IC50 [7]: 26.2 nM; IC50 ([12]; read-out: IC50): 804 nM
Oc1ccc(Sc2ccc(O)cc2)cc1,,,,,37.8%,,IC50 ([12]; hek293): Not Active
CCCC(CCC)(c1ccc(O)c(C)c1)c1ccc(O)c(C)c1,,,6.1%,,,,EC50 [4]: Not Active
CCC(CC)(c1ccc(OS(N)(=O)=O)cc1)c1ccc(OS(N)(=O)=O)cc1,11,29.9,inactive,49.3%,inactive,53.2%,
CCC(CC)(c1ccc(O)cc1)c1ccc(O)cc1,,,9.3%,,,,EC50 [4]: Not Active; IC50 [7]: 118 nM
CC[Si](CC)(c1ccc(OS(N)(=O)=O)c(C)c1)c1ccc(OS(N)(=O)=O)c(C)c1,22.6,82.6,inactive,47.2%,inactive,94.8%,IC50 [6]: 170 nM
CC(C)(c1ccc(OS(N)(=O)=O)cc1)c1ccc(OS(N)(=O)=O)cc1,< 10,< 10,inactive,7.79%,9.5%,6.63%,
CCCCC(CCCC)(c1ccc(OS(N)(=O)=O)c(C)c1)c1ccc(OS(N)(=O)=O)c(C)c1,10.3,28,,inactive,,42.5%,
CCCC(CCC)(c1ccc(OS(N)(=O)=O)c(C)c1)c1ccc(OS(N)(=O)=O)c(C)c1,< 10,21.1,,43.9%,,54.9%,
CC[Si](CC)(c1ccc(OS(N)(=O)=O)cc1)c1ccc(OS(N)(=O)=O)cc1,62,96.4,1.1%,62.8%,inactive,100%,
Oc1ccc(Cc2ccc(O)cc2)cc1,,,,,,22.6%,IC50 ([12]; hek293): Not Active
CCC[Si](CCC)(c1ccc(OS(N)(=O)=O)c(C)c1)c1ccc(OS(N)(=O)=O)c(C)c1,< 10,18.7,,18%,,87.1%,
CC(C)(c1ccc(O)cc1)c1ccc(O)cc1 [BISPHENOL A],,,,,28.7%,36.1%,IC50 ([12]; hek293): Not Active
C[Si](C)(c1ccc(O)cc1)c1ccc(OS(N)(=O)=O)cc1,25.2,76.4,,,,,
CCCC[Si](CCCC)(c1ccc(OS(N)(=O)=O)c(C)c1)c1ccc(OS(N)(=O)=O)c(C)c1,< 10,16.4,,inactive,,16.4%,
